This is an account of results in ChEMBL document CHEMBL2331355, “Synthesis, structure activity relationship and mode of action of 3-substitutedphenyl-1-(2,2,8,8-tetramethyl-3,4,9,10-tetrahydro-2H,8H-pyrano[2,3-f]chromen-6-yl)-propenones as novel anticancer agents in human leukaemia HL-60 cells” (Eur J Med Chem, 2013).

SMILES strings stand for the structures. Structures can show the parent of a compound that is named as a salt.

Holding throughout (format): functional
Assay [1] deals with HL-60. Briefly: Growth inhibition of human HL60 cells at 10 uM after 48 hrs by MTT assay. The settings on record: HL-60, 48 h, read-out: GI. An outline of the steps: (§1)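 MTT assay. Suspension or adherent cells were exposed to compound for 48 h. OD was read at 570 nm (reference 620 nm), with untreated control OD set as 100% viability. Results are percent growth inhibition, mean ± SD of three independent experiments.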
(In general: Tetrazolium assays rely on reduction of a dye to a coloured formazan, in cell work by metabolically active cells.)

For assay [2], the system named is PC-3. Put plainly: Growth inhibition of human PC3 cells at 10 uM after 48 hrs by MTT assay. The settings on record: PC-3, 48 h, read-out: GI. Summed up: as §1
In assay [3] the test system is HL-60. Put plainly: Growth inhibition of human HL60 cells at 50 uM after 48 hrs by MTT assay. The settings on record: HL-60, 48 h, read-out: GI. Summed up: (§2)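 Single-concentration MTT screen at 50 µM over 48 h in 96-well plates. Compounds giving >50% inhibition were rescreened at 30 µM. OD read at 570 nm, reference 620 nm. Result expressed as % growth inhibition versus untreated control. Mitomycin C, adriamycin or 5-fluorouracil used as positive controls. Mean ± SD of three independent experiments.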

For the next assay, the system named is Caco-2. Briefly: Growth inhibition of human Caco2 cells at 50 uM after 48 hrs by MTT assay. The settings on record: Caco-2, 48 h, read-out: GI. An outline of the steps:
as §2

The next assay concerns ASPC1. Briefly: Growth inhibition of human AsPC1 cells at 50 uM after 48 hrs by MTT assay. The settings on record: ASPC1, 48 h, read-out: GI. Summed up: as §2
Assay [4] has as its system PC-3. Briefly: Growth inhibition of human PC3 cells at 50 uM after 48 hrs by MTT assay. The settings on record: PC-3, 48 h, read-out: GI. An outline of the steps: as §2
In a further assay the test system is MDA-MB-435. Put plainly: Growth inhibition of human MDA-MB-435 cells at 50 uM after 48 hrs by MTT assay. The settings on record: MDA-MB-435, 48 h, read-out: GI. Summed up:
as §2

The test system of assay [5] is MCF7. Put plainly: Growth inhibition of human MCF7 cells at 50 uM after 48 hrs by MTT assay. The settings on record: MCF7, 48 h, read-out: GI. An outline of the steps:
as §2

The subject of the next assay is MIA PaCa-2. Briefly: Growth inhibition of human MIAPaCa2 cells at 50 uM after 48 hrs by MTT assay. The settings on record: MIA PaCa-2, 48 h, read-out: GI. An outline of the steps:
as §2

Assay [6] deals with MCF7. Put plainly: Growth inhibition of human MCF7 cells at 2 uM after 48 hrs by MTT assay. The settings on record: MCF7, 48 h, read-out: GI.

On to `O=c1[nH]cc(F)c(=O)[nH]1` [FLUOROURACIL], for which the inhibition of growth at 10 µM in the assay with HL-60 [1] was found to be 84%; in the assay on PC-3 [2], 72%.

With `CC(=O)c1cc2c(c3c1OC(C)(C)CC3)OC(C)(C)CC2`, the inhibition of growth at 50 µM in the assay on HL-60 [3] worked out at 25%; in the assay on Caco-2, 20%; with ASPC1 it was 5%; in the assay on PC-3 [4], 19%; with MDA-MB-435 it was 2%; with MCF7 [5], 18%. In addition, the inhibition of growth at 50 µM in the assay on MIA PaCa-2 was found to be 25%.

`COc1cccc2c1C(=O)c1c(O)c3c(c(O)c1C2=O)C[C@@](O)(C(=O)CO)C[C@@H]3O[C@H]1C[C@H](N)[C@H](O)[C@H](C)O1` [DOXORUBICIN HYDROCHLORIDE]: the inhibition of growth at 2 µM in the assay with MCF7 [6] was found to be 90%.
